Redox H2O2 prof – compounds producing H2O2 with reducing agent – biochemical, NIH compound library profiling, artefact control for MLSCN library redox annotation, primary screen. DTT-dependent redox cycling H2O2, phenol red/HRP absorbance; 100% = 100 µM peroxide control, 0% = buffer. activation, % at 10 µM. 200,000 tested, 0.03% active;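 active = activation of at least 50% relative to the plate's high and low controls in the primary single-dose screen; inactive = activation below 50%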;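 note: compound incubated with DTT at 0.8 mM final as the reducing agent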
bCat nuc transl – alters nuclear translocation of beta-catenin in HeLa cells; 190,000 tested, 0.3% active; immunofluorescence imaging; nuclear translocation activity, % at 5 µM; AID 1665;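 active = nuclear translocation activity above 50% at 5 µM, with a well cell count of 50 or more; inconclusive = wells under 50 cells across six images, flagged as toxic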;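 note: per-cell ratio of nuclear to cytoplasmic median beta-catenin stain intensity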
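test system = HeLa cells, endogenous beta-catenin | dosing = single 5 µM dose plus 0.02–20 µM confirmation series | times = compound treatment 24 h, 37°C, 5% CO2 | technique = beta-catenin immunofluorescence imaging with DAPI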
ROMK primary – modulators of human ROMK potassium channel; Tet-inducible ROMK, thallium flux fluorescence; actives lie on both sides; B-score at 10 µM; 130,000 tested, 2% active;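 active = signal ratio slope over the read window, or its plate-corrected B-score, at least 3 SD from the plate mean, either direction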;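 note: B-score of the F/F0 ratio slope over 7 to 12 s after thallium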
KCC2 mod – modulates chloride dependent transport by human KCC2. 190,000 tested, 2.2% active. KCC2 cells, thallium flux FluoZin-2 fluorescence. B-score of Tl+ flux slope (higher = more flux/activation; lower = inhibition) at 10 µM. AID 1456;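 active = thallium flux slope and its plate-corrected score both differing from the plate sample mean at a set confidence after two filtering rounds, in either direction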;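 note: slope of fluorescence scaled to starting intensity during 10 to 20 s after thallium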
Target sequence (Q9H2X9 whole entry, looked up): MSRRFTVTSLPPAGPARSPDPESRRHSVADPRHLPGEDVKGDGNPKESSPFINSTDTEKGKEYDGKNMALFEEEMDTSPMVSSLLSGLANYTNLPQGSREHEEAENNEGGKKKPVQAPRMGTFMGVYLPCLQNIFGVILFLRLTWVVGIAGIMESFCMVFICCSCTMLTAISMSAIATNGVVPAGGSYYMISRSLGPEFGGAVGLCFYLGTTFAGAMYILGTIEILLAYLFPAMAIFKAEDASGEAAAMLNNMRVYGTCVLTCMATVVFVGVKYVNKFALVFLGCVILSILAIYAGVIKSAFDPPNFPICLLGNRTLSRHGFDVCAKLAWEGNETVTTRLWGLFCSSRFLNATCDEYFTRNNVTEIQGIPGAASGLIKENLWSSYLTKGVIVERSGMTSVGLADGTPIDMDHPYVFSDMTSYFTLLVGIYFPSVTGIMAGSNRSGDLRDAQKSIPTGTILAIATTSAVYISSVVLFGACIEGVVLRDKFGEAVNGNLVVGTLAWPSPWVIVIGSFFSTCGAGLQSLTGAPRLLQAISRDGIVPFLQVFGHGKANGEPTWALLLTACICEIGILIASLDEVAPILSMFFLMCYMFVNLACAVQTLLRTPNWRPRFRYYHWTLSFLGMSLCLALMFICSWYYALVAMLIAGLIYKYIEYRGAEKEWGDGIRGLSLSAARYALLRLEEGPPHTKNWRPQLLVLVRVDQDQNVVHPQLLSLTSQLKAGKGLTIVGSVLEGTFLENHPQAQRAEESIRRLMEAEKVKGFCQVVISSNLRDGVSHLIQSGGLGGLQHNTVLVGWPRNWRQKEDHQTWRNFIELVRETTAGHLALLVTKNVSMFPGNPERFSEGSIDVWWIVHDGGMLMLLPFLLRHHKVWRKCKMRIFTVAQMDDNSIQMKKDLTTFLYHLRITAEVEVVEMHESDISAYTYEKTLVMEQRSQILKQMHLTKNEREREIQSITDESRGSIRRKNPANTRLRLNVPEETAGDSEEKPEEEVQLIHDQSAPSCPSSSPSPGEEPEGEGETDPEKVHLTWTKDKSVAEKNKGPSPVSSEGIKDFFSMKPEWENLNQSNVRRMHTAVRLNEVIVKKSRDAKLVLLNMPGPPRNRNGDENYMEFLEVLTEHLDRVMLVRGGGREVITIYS
MT stabilize HCS – microtubule stabilization, imaging screen; HeLa tubulin immunostaining HCS, 24 h; share of cells brighter than vehicle mean+2SD; % tubulin-high responders, % at 10 µM; 200,000 tested, 0.83% active; AID 2205;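 active = plate Z-score above 3 for both tubulin-high and condensed-nucleus cell shares, with cell loss under 80%, at 10 µM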;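 note: anti alpha tubulin signal scored within the nucleus-defined area of each cell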
ROMK hit retest – retested hit modulating human ROMK potassium channel. AID 1917. shares compounds with ROMK primary. normalized thallium flux (F/F0 slope) at 10 µM. 3,000 tested, 54% active. ROMK thallium flux, fluorescence ratio; active compounds read low;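 active = Flux at 10 µM at least 3 SD below or above vehicle control mean in one or both replicates; inconclusive = no clear call, values can overlap the other calls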
Numbers stand for hits; n = inactive; u = inconclusive; x = not tested or not shown. Shown are actives, neighbours in structure and some others; about 3.7% of the full set was active somewhere.

SMILES	Redox H2O2 prof	bCat nuc transl	ROMK primary	KCC2 mod	MT stabilize HCS	ROMK hit retest
Cc1ccc(-c2nc(CSCC(=O)NCCN3CCN(Cc4ccccc4)CC3)c(C)o2)cc1	n	n	-3.71	n	n	u
Cc1ccc(/C=N/n2c(-c3ccco3)n[nH]c2=S)s1	n	n	n	n	n	x
Cc1noc(NS(=O)(=O)c2ccc(N/C=C\C(=O)c3ccc4c(c3)OCO4)cc2)c1C	n	n	x	x	n	x
O=C(CCCc1nc2ccccc2s1)NNC(=O)CCN1CCN(Cc2ccccc2)CC1	n	n	n	n	n	x
COc1ccc2[nH]cc(CCNS(=O)(=O)Cc3ccccc3)c2c1	n	n	n	n	n	x
CCOC(=O)c1c(NC(=S)Nc2ccccc2)sc2c1CCN(CCc1ccccc1)C2	n	n	x	n	n	0.0615
CC1(C)CC(=O)c2c(Cc3ccccc3)n[nH]c2C1	n	n	x	n	n	x
COC(=O)C1=C(C)N(C)C(C)=C(C(=O)OC)C1c1ccccc1C	n	n	-4.4	n	n	0.064
Cc1ccc(N2C(=O)C3ON(c4ccccc4)C(CC(C)C)C3C2=O)cc1 (stereo not drawn)	x	n	x	n	x	x
COc1ccc2nc(SCC(=O)C(C)(C)C)[nH]c2c1	x	n	x	n	x	x
O=C(CSCC(=O)N1CCCCC1)Nc1nc(-c2ccc(Cl)s2)cs1	n	n	x	n	n	u
COC(=O)Cc1ccc(NC(=S)NNC(=O)C2CC2)cc1	x	n	x	n	x	x
Cc1cccc(Cc2cnc(N3C(=N)SC(c4ccccc4)C3=O)s2)c1 (stereo not drawn)	n	n	n	n	n	x
Cc1noc(C)c1COc1ccc(C(=O)OCC(=O)Nc2ccc3c(c2)OCO3)cc1	n	n	x	n	n	n
CC(C)NC(=O)NC(=O)COC(=O)c1ccccc1Oc1ccccc1	n	n	n	n	n	x
Cc1ccc(NC(=O)CSCc2ccc(F)cc2)cc1	n	n	n	n	n	x
CC(C)COC(=O)/C(C#N)=C/c1c[nH]c2ccccc12	n	n	x	n	n	0.034
O=C(CCl)N(c1ccccc1)c1ccccc1	n	n	-5.4	n	n	0.053
CC(C)C1CC(CCNCc2ccc3c(c2)OCO3)(c2ccccc2)CCO1 (stereo not drawn)	x	n	-2.9	n	x	0.055
CC1=C(C#N)c2nc(N)c(C#N)c(C)c2/C1=C\c1ccc(C)cc1	n	n	x	n	n	0.043
Cc1oc(-c2ccccc2F)nc1CN1CCC(C(=O)NC2CCCCCCC2)CC1	n	n	-4.6	n	n	0.058
CC1=C(C(=O)OC2CCCCC2)C(c2ccco2)C2=C(CC(C)(C)CC2=O)N1 (stereo not drawn)	n	n	x	n	n	n
CCc1sc(C(=O)Nc2ccccc2N2CCOCC2)cc1C	n	n	-2.6	n	n	0.064
O=c1[nH]nc(SCc2cc(Cl)ccc2Cl)c(=O)[nH]1	x	n	x	n	x	x
COc1ccc2c(n1)Sc1nc3ccccc3nc1N2	x	n	x	n	x	0.057
SMILES	Redox H2O2 prof	bCat nuc transl	ROMK primary	KCC2 mod	MT stabilize HCS	ROMK hit retest
O=C(O)Cc1cc(I)c(Oc2ccc(O)c(I)c2)c(I)c1	n	x	x	n	n	0.119
CCCCCCCCCCCCOC(=O)C[N+](C)(C)C	x	n	-3.8	n	x	0.048
O=C(Nc1ccccc1)c1nccn1Cc1ccc(F)cc1	n	n	n	n	n	x
CCN1/C(=C\c2ccc3cc(C)ccc3[n+]2CC)Sc2cc(C)c(C)cc21	n	n	-5	n	n	0.047
O=C(CN1CCC(c2nc3ccccc3s2)CC1)NCc1cccs1	n	x	x	n	n	0.0605
Nc1nonc1C(=O)NCCNCc1ccccc1OCc1ccc(F)cc1	n	n	x	n	n	0.062
COc1ccc2nc(C)cc(C(=O)O)c2c1	n	n	x	n	n	x
NNC(=S)NCc1cccnc1	n	n	n	n	n	x
O=C(Nc1ccc(C(=O)NC2CCCCC2)cc1)c1cccnc1	n	n	n	n	n	x
O=C(N/N=C/C1CC2CCC1C2)c1ccc2c(c1)OCO2 (stereo not drawn)	n	n	n	n	n	x
Cn1c(=O)c2c(ncn2Cc2ccc(Cl)c(Cl)c2)n(C)c1=O	n	x	-2.12	n	n	u
COc1ccc(Cl)cc1N(CC(=O)NCC(C)C)S(=O)(=O)c1ccc(C)c([N+](=O)[O-])c1	n	n	n	n	n	x

Screens from PubChem BioAssay.
